Test results reported in ChEMBL document CHEMBL1795283, “Dihydro-β-agarofuran sesquiterpenes isolated from Celastrus vulcanicola as potential anti-Mycobacterium tuberculosis multidrug-resistant agents” (2011).
Values after ≈ are worked out from the molar mass of the structure shown.

Legend:
[1] = system: Mycobacterium tuberculosis; assay: Antimycobacterial activity against Mycobacterium tuberculosis H37Rv after 24 hrs by tetrazolium microplate assay; format: functional
In short: (§1)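 TEMA broth microdilution; inoculum from 20–30-day-old slant growth suspended in Tween 80/0.2% BSA, adjusted to McFarland No. 1, final ca. 1.2 × 10⁶ CFU/mL. Compound mixed 1:1 with inoculum, DMSO solvent control; sealed plates incubated 37 °C 5 days, then MTT/Tween 80 added, 24 h 37 °C; yellow-to-purple colour change read. MIC = lowest concentration giving 100% inhibition; means of 3 or 4 replicates.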

[2] = system: Mycobacterium tuberculosis; assay: Antimycobacterial activity against Mycobacterium tuberculosis isolate 02TBDM039EP097 after 24 hrs by tetrazolium microplate assay; format: functional; settings: isolate 02TBDM039EP097, 24 h; in short: as §1

Row | SMILES | MIC [1] [µg/mL] | MIC [2] [µg/mL]
1 | CC1(C)O[C@]23[C@H](O)[C@H]1[C@H](O)[C@H](O)[C@]2(C)[C@@H](O)CC[C@]3(C)O | > 25 | > 25
2 | CC(=O)O[C@H]1[C@@H]2[C@@H](OC(=O)c3cccnc3)[C@]3(OC2(C)C)[C@H](C)CC[C@H](OC(C)=O)[C@@]3(C)[C@H]1OC(=O)c1ccccc1 | > 25 | 25 (≈ 43.1 µM)
3 | CC(=O)O[C@H]1[C@@H]2[C@@H](O)[C@]3(OC2(C)C)[C@H](C)CC[C@H](OC(C)=O)[C@@]3(C)[C@H]1OC(=O)c1ccccc1 | > 25 | > 25
4 | CC(=O)O[C@H]1CC[C@](C)(O)[C@]23OC(C)(C)[C@H]([C@H](O)[C@H](OC(=O)c4ccccc4)[C@]12C)[C@H]3OC(C)=O | > 25 | > 25
5 | CC(=O)O[C@@H]1[C@@H]2[C@@H](OC(=O)c3ccccc3)[C@@]3(OC2(C)C)[C@@](C)([C@@H](OC(C)=O)CC[C@]3(C)O)[C@H]1OC(=O)c1ccccc1 | > 25 | 12.5 (≈ 21 µM)
6 | CC(=O)O[C@H]1CC[C@](C)(O)[C@]23OC(C)(C)[C@H]([C@H](OC(=O)[C@H](O)[C@@H](O)c4ccccc4)[C@H](OC(=O)c4ccccc4)[C@]12C)[C@H]3O | > 25 | > 25
7 | CC(=O)O[C@@H]1[C@@H]2[C@@H](OC(=O)c3cccnc3)[C@@]3(OC2(C)C)[C@@](C)([C@@H](OC(C)=O)CC[C@]3(C)O)[C@H]1OC(=O)c1ccccc1 | > 25 | > 25
8 | CC(=O)O[C@H]1[C@@H]2[C@@H](OC(C)=O)[C@@]3(OC2(C)C)[C@@](C)([C@@H](OC(C)=O)CC[C@]3(C)O)[C@H]1OC(C)=O | > 25 | > 25
9 | CC(=O)O[C@H]1[C@@H]2[C@@H](OC(C)=O)[C@@]3(OC2(C)C)[C@@](C)([C@@H](OC(C)=O)CC[C@]3(C)O)[C@H]1O | > 25 | > 25
10 | CC(=O)O[C@H]1[C@@H]2[C@@H](O)[C@@]3(OC2(C)C)[C@@](C)([C@@H](OC(C)=O)CC[C@]3(C)O)[C@H]1O | > 25 | > 25
11 | CC(=O)O[C@H]1CC[C@@H](C)[C@]23OC(C)(C)[C@H]([C@H](OC(=O)/C=C\c4ccccc4)[C@H](OC(=O)c4ccccc4)[C@]12C)[C@H]3O | > 25 | 25 (≈ 44.4 µM)
12 | CC(=O)O[C@H]1CC[C@](C)(O)[C@]23OC(C)(C)[C@H]([C@H](OC(=O)/C=C\c4ccccc4)[C@H](OC(=O)c4ccccc4)[C@]12C)[C@H]3O | > 25 | > 25
13 | CC(=O)O[C@H]1[C@@H]2[C@@H](OC(=O)c3ccccc3)[C@@]3(OC2(C)C)[C@@](C)([C@@H](OC(C)=O)CC[C@]3(C)O)[C@H]1OC(=O)c1ccccc1 | > 25 | > 25
14 | CC(=O)O[C@H]1[C@@H]2[C@@H](OC(=O)c3cccnc3)[C@@]3(OC2(C)C)[C@@](C)([C@@H](OC(C)=O)CC[C@]3(C)O)[C@H]1OC(=O)c1ccccc1 | > 25 | > 25
15 | CC(=O)O[C@H]1CC[C@@H](C)[C@]23OC(C)(C)[C@H](C[C@H](OC(=O)/C=C/c4ccccc4)[C@]12C)[C@H]3OC(C)=O | > 25 | 12.5 (≈ 25.8 µM)
16 | CC(=O)O[C@H]1CC[C@@H](C)[C@]23OC(C)(C)[C@H](C[C@H](OC(=O)/C=C/c4ccccc4)[C@]12C)[C@H]3O | > 25 | 25 (≈ 56.5 µM)
17 | CC(=O)O[C@H]1[C@@H](O)C[C@](C)(O)[C@]23OC(C)(C)[C@H]([C@H](OC(=O)/C=C/c4ccccc4)[C@H](OC(=O)c4ccccc4)[C@]12C)[C@H]3O | > 25 | > 25
18 | CC(=O)O[C@H]1CC[C@@H](C)[C@@]23C[C@@H](C[C@H](OC(=O)/C=C/c4ccccc4)[C@]12C)C(C)(C)O3 | > 25 | > 25
19 | CC(=O)O[C@H]1[C@@H]2[C@@H](OC(=O)c3ccccc3)[C@@]3(OC2(C)C)[C@](C)([C@H]1OC(=O)c1ccccc1)[C@@H](OC(C)=O)[C@@H](O)C[C@]3(C)O | > 25 | > 25
20 | CC(=O)O[C@H]1CC[C@@H](C)[C@]23OC(C)(C)[C@H]([C@H](OC(=O)/C=C/c4ccccc4)[C@H](OC(=O)c4ccccc4)[C@]12C)[C@H]3O | > 25 | 12.5 (≈ 22.2 µM)
21 | CC(=O)O[C@H]1CC[C@](C)(O)[C@]23OC(C)(C)[C@H]([C@H](OC(=O)/C=C/c4ccccc4)[C@H](OC(=O)c4ccccc4)[C@]12C)[C@H]3O | > 25 | 12.5 (≈ 21.6 µM)
22 | CC(=O)O[C@H]1CC[C@@H](C)[C@]23OC(C)(C)[C@H](C[C@H](OC(=O)c4ccccc4)[C@]12C)[C@H]3OC(=O)c1ccccc1 | > 25 | 6.2 (≈ 11.9 µM)
23 | CC(=O)O[C@H]1CC[C@](C)(O)[C@]23OC(C)(C)[C@H]([C@H](OC(=O)/C=C/c4ccccc4)[C@H](OC(=O)c4ccccc4)[C@]12C)[C@H]3OC(C)=O | > 25 | 12.5 (≈ 20.1 µM)
24 | NNC(=O)c1ccncc1 [ISONIAZID] | 0.125 (≈ 0.911 µM) | 4 (≈ 29.2 µM)
25 | CC(=O)O[C@H]1CC[C@](C)(O)[C@]23OC(C)(C)[C@H]([C@H](O)[C@H](OC(=O)c4ccccc4)[C@]12C)[C@H]3O [REISSANTIN D] | > 25 | > 25
26 | CO[C@H]1/C=C/O[C@@]2(C)Oc3c(C)c(O)c4c(O)c(c(/C=N/N5CCN(C)CC5)c(O)c4c3C2=O)NC(=O)/C(C)=C\C=C\[C@H](C)[C@H](O)[C@@H](C)[C@@H](O)[C@@H](C)[C@H](OC(C)=O)[C@@H]1C [RIFAMPIN] | 0.063 (≈ 0.0766 µM) | > 16
